This is an account of results in ChEMBL document CHEMBL4020774, “Anti-influenza activity of monoterpene-containing substituted coumarins” (Bioorg Med Chem Lett, 2017).

Active and inactive are the calls of the source. No cut-off for these calls is given here.

As a reminder, the CC50 is the concentration giving 50% cytotoxicity. The low end stands for greater toxicity to the cells, the high end for lower toxicity to the cells. In general, IC50 refers to the midpoint of a concentration-inhibition curve.

A short description of series [1]: Cytotoxicity against MDCK cells after 48 hrs by MTT assay. It counts as cell-based, Canis lupus familiaris. To be noted: dog. An outline of the steps: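 Uninfected MDCK cells were exposed to three-fold compound dilutions in MEM for 48 h at 36°C, 5% CO2, then washed with PBS. MTT ([…] in PBS) was added for 1 h, and formazan was dissolved in DMSO.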
On the technique in general: Tetrazolium dyes change colour on reduction, which living cells bring about.

A short description of series [2]: Antiviral activity against Influenza A virus (A/California/07/09(H1N1)) pdm09 infected in MDCK cells pretreated for 1 hr followed by viral infection incubated for 24 hrs measured after 48 hrs by hemagglutination test. In kind it is functional, cell-based, Influenza A virus (A/California/07/2009(H1N1)). In a few lines: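 MDCK cells preincubated with compound for 1 h at 36°C, each concentration in triplicate, then infected (moi 0.01) for 24 h at 36°C, 5% CO2. Supernatant virus titer was read by hemagglutination after 48 h culture in MDCK cells at 36°C.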

The nature of series [3]: Selectivity index, ratio of CC50 for MDCK cells to IC50 for Influenza A virus (A/California/07/09(H1N1)) pdm09 infected in MDCK cells. It counts as toxicity, cell-based. As to conditions: dog; read-out: Ratio CC50/IC50.
Series [4] has as its system Influenza A virus. The series can be described thus: Antiviral activity against Influenza A virus (A/Puerto Rico/8/34(H1N1)) infected in MDCK cells at 500 uM after 4 to 8 hrs post infection by MTT assay. In kind it is functional, cell-based. As to conditions: A/Puerto Rico/8/1934(H1N1). An outline of the steps:
(§1)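 Time-of-addition assay in MDCK cells. Virus was adsorbed at m.o.i. 10 for 1 h at 4°C, unbound virions were washed off with MEM, and cells were incubated for 8 h at 36°C, 5% CO2 (start = 0 h). Compound at 500 µM final in MEM was present during set windows between −2 and 8 hpi, then washed out. Titer after 8 h was read as TCID50 by MTT assay.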

Series [5] concerns Influenza A virus. Nature of the series: Antiviral activity against Influenza A virus (A/Puerto Rico/8/34(H1N1)) infected in MDCK cells at 500 uM at 1 to 2 hrs post infection by MTT assay. It counts as functional, cell-based. As to conditions: A/Puerto Rico/8/1934(H1N1). An outline of the steps: as §1

As for `CC1(C)[C@@H]2CC=C(COc3ccc4ccc(=O)oc4c3)[C@H]1C2`, the CC50 at 48 h in series [1] came to 7 µM. The IC50 in series [2] was greater than 10 µM. Further, the selectivity ratio in series [3] was found to be 1.
Take `CC1(C)[C@@H]2CC=C(COc3ccc4c5c(c(=O)oc4c3)CCCC5)[C@H]1C2`: in series [1], half-maximal cytotoxicity (CC50 at 48 h) was put at 415 µM. For the same compound, in series [2], the IC50 worked out at 149 µM. Besides, the selectivity ratio in series [3] came out at 3.
The corresponding values for `CC(N)C12CC3CC(CC(C3)C1)C2` (stereo unspecified) [RIMANTADINE] are 363 µM, 41 µM and 9.
The corresponding values for `CC1(C)[C@H]2CC=C(CCOc3ccc4c5c(c(=O)oc4c3)CCC5)[C@@H]1C2` are greater than 857 µM, 21 µM and 41.
Turning to `CC1(C)[C@H]2CC=C(CCOc3ccc4c5c(c(=O)oc4c3)CCCC5)[C@@H]1C2`, the CC50 at 48 h in series [1] worked out at 18 µM. In addition, the IC50 in series [2] amounted to 3 µM. In addition, the selectivity ratio in series [3] was determined as 6.
The corresponding values for `CC(C)=CCC/C(C)=C/COc1ccc2ccc(=O)oc2c1` are 7 µM, 7 µM and 1.
The compound `COc1cccc(COc2ccc3c(C)cc(=O)oc3c2)c1` gave a CC50 at 48 h in series [1] greater than 1120 µM. Further, in series [2], the IC50 came out at 1010 µM. Moreover, the selectivity ratio in series [3] is greater than 1.
Taken in the same sequence, the figures for `CC1(C)[C@H]2CC=C(CCOc3ccc4ccc(=O)oc4c3)[C@@H]1C2` were 10 µM, 0.5 µM and 20.
The corresponding values for `CC(C)=CCC/C(C)=C/COc1ccc2c(C)cc(=O)oc2c1` are 28 µM, greater than 10 µM and less than 3.
Taken in the same sequence, the figures for `CC1(C)[C@H]2CC=C(COc3ccc4c5c(c(=O)oc4c3)CCCC5)[C@@H]1C2` were 857 µM, 64 µM and 13.
Take `CC1(C)[C@H]2CC=C(COc3ccc4ccc(=O)oc4c3)[C@@H]1C2`: in series [1], half-maximal cytotoxicity (CC50 at 48 h) was put at 310 µM. The IC50 in series [2] was greater than 101 µM. Moreover, the selectivity ratio in series [3] was less than 3.
In series [1], `CC(C)=CCC/C(C)=C/COc1ccc2c3c(c(=O)oc2c1)CCC3` returned a CC50 at 48 h greater than 888 µM. In addition, the IC50 in series [2] is greater than 888 µM.
With `Cc1cc(=O)oc2cc(OCC3=CC[C@@H]4C[C@H]3C4(C)C)ccc12`, in series [1], the CC50 at 48 h worked out at 130 µM. For the same compound, in series [2], the IC50 stood at 10 µM. Also, the selectivity ratio in series [3] is 13.
In turn, `COc1cccc(COc2ccc3ccc(=O)oc3c2)c1` registered a CC50 at 48 h in series [1] greater than 1170 µM. Further, the IC50 in series [2] is greater than 1170 µM.
For the compound `CC1(C)[C@H]2CC=C(COc3ccc4c5c(c(=O)oc4c3)CCC5)[C@@H]1C2`, in series [4], the result was inactive. This compound had a CC50 at 48 h in series [1] of 982 µM. Moreover, the IC50 in series [2] was 36 µM. Also, in series [3], the selectivity ratio amounted to 28. The result in series [5] was Active.
In series [1], `Cc1cc(=O)oc2cc(OCC3=CC[C@H]4C[C@@H]3C4(C)C)ccc12` yielded a CC50 at 48 h of 30 µM. In addition, the IC50 in series [2] amounted to 4 µM. For the same compound, the selectivity ratio in series [3] was found to be 9.
`CC(C)=CCC/C(C)=C/COc1ccc2c3c(c(=O)oc2c1)CCCC3`: in series [1], the CC50 at 48 h came out at 100 µM. For the same compound, the IC50 in series [2] is greater than 85 µM. For the same compound, the selectivity ratio in series [3] came to 1.
As for `COc1cccc(COc2ccc3c4c(c(=O)oc3c2)CCCC4)c1`, in series [1], the CC50 at 48 h was greater than 982 µM. In addition, the IC50 in series [2] is greater than 982 µM.
`CC1(C)[C@@H]2CC=C(COc3ccc4c5c(c(=O)oc4c3)CCC5)[C@H]1C2` gave a CC50 at 48 h in series [1] of 133 µM. In addition, the IC50 in series [2] worked out at 33 µM. Besides, the selectivity ratio in series [3] is 4.
